Results as given in ChEMBL document CHEMBL5705902, “Role of G Protein-Coupled Receptor Kinases 2 and 3 in μ-Opioid Receptor Desensitization and Internalization” (Mol Pharmacol, 2015).
Active and inactive are the calls of the source. No cut-off for these calls is given here.

Legend:
[1] = biological target: Mu-type opioid receptor (Rattus norvegicus) (UniProt P33535); assay: Inhibition of MOPr desensitization in wistar rat LC neuron cells assessed as reduction in the Met-Enk induced desensitization at 30 uM incubated for 15 mins before relative to control; assay type: functional, cell-based
How it was run: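 Whole-cell patch clamp of GIRK currents in locus coeruleus slices from male Wistar rats (5–8 weeks). Inhibitor was given at least 15 min before and during the agonist, all drugs by superfusion. Percent desensitization was taken over 10 min of opioid agonist application. Met-Enk n = 5, endomorphin-2 n = 6; ANOVA.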
Target sequence in this assay (P33535 whole entry, the tested form may be a part): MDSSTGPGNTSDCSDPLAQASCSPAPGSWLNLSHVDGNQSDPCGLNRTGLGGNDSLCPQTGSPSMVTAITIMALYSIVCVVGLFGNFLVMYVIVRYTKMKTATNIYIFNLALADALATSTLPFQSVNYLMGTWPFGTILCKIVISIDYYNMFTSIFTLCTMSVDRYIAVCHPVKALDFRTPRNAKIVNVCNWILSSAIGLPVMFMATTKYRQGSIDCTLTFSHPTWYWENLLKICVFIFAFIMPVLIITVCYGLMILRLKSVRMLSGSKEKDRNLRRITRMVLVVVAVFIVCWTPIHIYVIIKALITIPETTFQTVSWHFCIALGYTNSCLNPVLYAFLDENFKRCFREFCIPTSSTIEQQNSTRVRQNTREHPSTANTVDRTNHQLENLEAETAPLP

[2] = biological target: Mu-type opioid receptor (Rattus norvegicus) (UniProt P33535); assay: Inhibition of MOPr desensitization in wistar rat LC neuron cells assessed as reduction in the DAMGO induced desensitization at 3 to 100 uM incubated for 15 mins before; assay type: functional, cell-based; conditions: dose 3-100 µM
How it was run: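 Rat LC neurons (Wistar, 5–8 weeks) were recorded by whole-cell patch clamp. DAMGO 10 μM was superfused for 12 min to desensitize, then the maximal morphine 30 μM response was measured at plateau. Inhibitor was superfused beforehand; n = 4; ANOVA.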
Target sequence in this assay (P33535 whole entry, the tested form may be a part): as above

[3] = biological target: Mu-type opioid receptor (Rattus norvegicus) (UniProt P33535); assay: Inhibition of MOPr desensitization in wistar rat LC neuron cells assessed as reduction in the Met-Enk induced desensitization at 30 uM incubated for 15 mins before in the presence of PD98059; assay type: functional, cell-based
Target sequence in this assay (P33535 whole entry, the tested form may be a part): as above

[4] = biological target: Mu-type opioid receptor (Rattus norvegicus) (UniProt P33535); assay: Inhibition of MOPr desensitization in wistar rat LC neuron cells assessed as reduction in the Met-Enk induced desensitization at 30 uM incubated for 15 mins before in the presence of amlexanox; assay type: functional, cell-based
Target sequence in this assay (P33535 whole entry, the tested form may be a part): as above

[5] = biological target: Mu-type opioid receptor (Rattus norvegicus) (UniProt P33535); assay: Inhibition of MOPr desensitization in wistar rat LC neuron cells assessed as reduction in the morphine induced desensitization at 30 uM incubated for 15 mins; assay type: functional, cell-based
Target sequence in this assay (P33535 whole entry, the tested form may be a part): as above

[6] = biological target: Mu-type opioid receptor (Rattus norvegicus) (UniProt P33535); assay: Inhibition of HA-tagged rat MOPr in HEK293 cells assessed as prevention in DAMGO induced MOPr phosphorylation at Thr379 level at 30 uM preincubated for 30 mins by western blot analysis; assay type: functional, cell-based
Target sequence in this assay (P33535 whole entry, the tested form may be a part): as above

[7] = biological target: Serine/threonine-protein kinase N2 (Homo sapiens) (UniProt Q16513); assay: Inhibition of human PRK2 assessed as remaining activity at 1 uM in presence of 32ATP relative to control
How it was run: (§1)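 Express panel of 52 purified human kinases run in vitro. Kinase activity was measured directly by a radioactive filter-binding assay with ³²ATP, at ATP levels at or below each kinase's calculated Km for ATP. The compound was tested at 1 μM. Each assay was run in duplicate, and activity is given as the mean percentage (with S.D.) of activity without inhibitor.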

[8] = biological target: Serine/threonine-protein kinase Sgk1 (Homo sapiens) (UniProt O00141); assay: Inhibition of human SGK1 assessed as remaining activity at 1 uM in presence of 32ATP relative to control; how it was run: as §1
[9] = biological target: Ribosomal protein S6 kinase alpha-1 (Homo sapiens) (UniProt Q15418); assay: Inhibition of human RSK1 assessed as remaining activity at 1 uM in presence of 32ATP relative to control; how it was run: as §1
[10] = biological target: Serine/threonine-protein kinase D1 (Homo sapiens) (UniProt Q15139); assay: Inhibition of human PKD1 assessed as remaining activity at 1 uM in presence of 32ATP relative to control; how it was run: as §1
[11] = biological target: Serine/threonine-protein kinase Chk2 (Homo sapiens) (UniProt O96017); assay: Inhibition of human CHK2 assessed as remaining activity at 1 uM in presence of 32ATP relative to control
How it was run: (§2)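 Express screen of 52 purified human kinases run as a radioactive filter-binding assay with 32ATP, at 1 μM inhibitor. ATP was at or below each kinase's calculated Km. Activity is given as percent of the activity without inhibitor. Run in duplicate; mean with S.D.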

Homo sapiens = species: Homo sapiens; assay: Inhibition of human AMPK assessed as remaining activity at 1 uM in presence of 32ATP relative to control; how it was run: as §2
[12] = biological target: Glycogen synthase kinase-3 beta (Homo sapiens) (UniProt P49841); assay: Inhibition of human GSK3b assessed as remaining activity at 1 uM in presence of 32ATP relative to control; how it was run: as §1
[13] = biological target: Mitogen-activated protein kinase kinase kinase 11 (Homo sapiens) (UniProt Q16584); assay: Inhibition of human MLK3 assessed as remaining activity at 1 uM in presence of 32ATP relative to control; how it was run: as §1
[14] = biological target: Receptor tyrosine-protein kinase erbB-4 (Homo sapiens) (UniProt Q15303); assay: Inhibition of human HER4 assessed as remaining activity at 1 uM in presence of 32ATP relative to control; how it was run: as §1
[15] = biological target: Serine/threonine-protein kinase 3 (Homo sapiens) (UniProt Q13188); assay: Inhibition of human MST2 assessed as remaining activity at 1 uM in presence of 32ATP relative to control; how it was run: as §1
[16] = biological target: SRSF protein kinase 1 (Homo sapiens) (UniProt Q96SB4); assay: Inhibition of human SRPK1 assessed as remaining activity at 1 uM in presence of 32ATP relative to control; how it was run: as §1
[17] = biological target: Serine/threonine-protein kinase Nek6 (Homo sapiens) (UniProt Q9HC98); assay: Inhibition of human NEK6 assessed as remaining activity at 1 uM in presence of 32ATP relative to control; how it was run: as §1
[18] = biological target: Interleukin-1 receptor-associated kinase 4 (Homo sapiens) (UniProt Q9NWZ3); assay: Inhibition of human IRAK4 assessed as remaining activity at 1 uM in presence of 32ATP relative to control; how it was run: as §1
[19] = biological target: Homeodomain-interacting protein kinase 2 (Homo sapiens) (UniProt Q9H2X6); assay: Inhibition of human HIPK2 assessed as remaining activity at 1 uM in presence of 32ATP relative to control; how it was run: as §1
[20] = biological target: Eukaryotic elongation factor 2 kinase (Homo sapiens) (UniProt O00418); assay: Inhibition of human EF2K assessed as remaining activity at 1 uM in presence of 32ATP relative to control; how it was run: as §2
[21] = biological target: High affinity nerve growth factor receptor (Homo sapiens) (UniProt P04629); assay: Inhibition of human TrkA assessed as remaining activity at 1 uM in presence of 32ATP relative to control; how it was run: as §1
[22] = biological target: Mitogen-activated protein kinase kinase kinase 7 (Homo sapiens) (UniProt O43318); assay: Inhibition of human TAK1 assessed as remaining activity at 1 uM in presence of 32ATP relative to control; how it was run: as §1
[23] = biological target: Serine/threonine-protein kinase N2 (Homo sapiens) (UniProt Q16513); assay: Inhibition of human PRK2 at 1 uM in presence of 32ATP relative to control; how it was run: as §1
[24] = biological target: Serine/threonine-protein kinase Sgk1 (Homo sapiens) (UniProt O00141); assay: Inhibition of human SGK1 at 1 uM in presence of 32ATP relative to control; how it was run: as §1
[25] = biological target: G protein-coupled receptor kinase 3 (Homo sapiens, UniProt P35626); assay: Inhibition of human GRK3 in the presence of ATP
[26] = biological target: Beta-2 adrenergic receptor (Bos taurus) (UniProt Q28044); assay: Inhibition of bovine beta2-adrenoceptor desensitization in HEK293 cell; assay type: cell-based; conditions: dose 3-30 µM
[27] = biological target: Beta-adrenergic receptor kinase 1 (Homo sapiens) (UniProt P25098); assay: Inhibition of human GRK2 at 1 uM relative to control
[28] = biological target: Mu-type opioid receptor (Rattus norvegicus) (UniProt P33535); assay: Inhibition of MOPr desensitization (unknown origin) assessed as drop in maximum morphine response at 30 uM incubated for 15 mins relative to control

Chain of Serine/threonine-protein kinase N2 (Homo sapiens) (Q16513 whole entry, looked up): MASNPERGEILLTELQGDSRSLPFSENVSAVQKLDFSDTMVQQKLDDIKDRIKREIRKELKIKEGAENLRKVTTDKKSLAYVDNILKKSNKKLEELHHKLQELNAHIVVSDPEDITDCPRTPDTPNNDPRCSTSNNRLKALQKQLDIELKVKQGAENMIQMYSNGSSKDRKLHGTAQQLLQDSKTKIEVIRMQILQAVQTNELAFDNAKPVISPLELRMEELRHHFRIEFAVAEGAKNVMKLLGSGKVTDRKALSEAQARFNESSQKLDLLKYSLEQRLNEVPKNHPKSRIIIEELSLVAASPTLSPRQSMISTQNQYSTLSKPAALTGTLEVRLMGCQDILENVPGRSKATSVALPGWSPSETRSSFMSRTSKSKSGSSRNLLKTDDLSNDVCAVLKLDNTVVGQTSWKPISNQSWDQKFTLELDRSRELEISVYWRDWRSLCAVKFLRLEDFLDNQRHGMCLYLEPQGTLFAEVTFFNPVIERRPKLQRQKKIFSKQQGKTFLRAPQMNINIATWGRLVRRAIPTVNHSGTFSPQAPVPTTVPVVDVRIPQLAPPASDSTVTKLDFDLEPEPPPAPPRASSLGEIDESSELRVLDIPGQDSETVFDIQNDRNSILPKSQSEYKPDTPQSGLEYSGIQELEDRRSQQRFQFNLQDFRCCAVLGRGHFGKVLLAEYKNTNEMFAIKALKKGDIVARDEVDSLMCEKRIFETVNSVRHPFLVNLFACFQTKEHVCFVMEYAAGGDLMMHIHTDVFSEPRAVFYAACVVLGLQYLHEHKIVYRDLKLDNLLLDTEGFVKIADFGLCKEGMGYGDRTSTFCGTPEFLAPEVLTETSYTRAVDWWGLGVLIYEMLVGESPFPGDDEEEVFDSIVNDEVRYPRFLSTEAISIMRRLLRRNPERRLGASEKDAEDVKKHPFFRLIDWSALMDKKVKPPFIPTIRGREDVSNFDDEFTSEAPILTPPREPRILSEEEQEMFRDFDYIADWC
Chain of Serine/threonine-protein kinase Sgk1 (Homo sapiens) (O00141 whole entry): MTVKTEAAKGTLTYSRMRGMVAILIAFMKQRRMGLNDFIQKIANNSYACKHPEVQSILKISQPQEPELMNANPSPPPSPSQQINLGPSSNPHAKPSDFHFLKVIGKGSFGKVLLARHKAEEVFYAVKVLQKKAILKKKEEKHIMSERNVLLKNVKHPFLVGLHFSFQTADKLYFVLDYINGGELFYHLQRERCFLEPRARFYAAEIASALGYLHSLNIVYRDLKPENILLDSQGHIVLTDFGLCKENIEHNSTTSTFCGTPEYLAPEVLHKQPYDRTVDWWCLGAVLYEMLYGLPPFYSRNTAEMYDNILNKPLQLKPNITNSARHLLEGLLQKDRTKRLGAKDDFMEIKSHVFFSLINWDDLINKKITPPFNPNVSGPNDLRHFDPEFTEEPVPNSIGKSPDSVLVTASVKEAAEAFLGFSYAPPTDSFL
Chain of High affinity nerve growth factor receptor (Homo sapiens) (P04629 33-796 limits assumed): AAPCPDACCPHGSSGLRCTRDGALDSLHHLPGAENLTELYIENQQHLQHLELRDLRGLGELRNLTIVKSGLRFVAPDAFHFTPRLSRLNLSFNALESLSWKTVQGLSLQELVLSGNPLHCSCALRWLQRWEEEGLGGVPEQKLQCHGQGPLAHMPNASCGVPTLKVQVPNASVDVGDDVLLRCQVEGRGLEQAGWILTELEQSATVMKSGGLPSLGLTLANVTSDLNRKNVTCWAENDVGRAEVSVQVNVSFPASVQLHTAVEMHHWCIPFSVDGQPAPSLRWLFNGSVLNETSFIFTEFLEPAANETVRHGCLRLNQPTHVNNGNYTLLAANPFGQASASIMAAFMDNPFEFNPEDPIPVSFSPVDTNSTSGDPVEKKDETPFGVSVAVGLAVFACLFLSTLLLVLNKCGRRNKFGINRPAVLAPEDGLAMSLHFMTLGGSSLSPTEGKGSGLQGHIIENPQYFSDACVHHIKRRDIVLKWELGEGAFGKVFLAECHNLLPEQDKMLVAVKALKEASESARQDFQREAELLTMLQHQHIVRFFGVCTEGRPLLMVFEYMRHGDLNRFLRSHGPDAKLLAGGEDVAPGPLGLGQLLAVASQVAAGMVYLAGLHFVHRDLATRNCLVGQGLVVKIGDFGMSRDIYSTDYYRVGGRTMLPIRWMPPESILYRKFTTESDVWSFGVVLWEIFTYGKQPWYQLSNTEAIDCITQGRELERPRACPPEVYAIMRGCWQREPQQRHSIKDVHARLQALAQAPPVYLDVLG
Chain of Beta-adrenergic receptor kinase 1 (Homo sapiens) (P25098 whole entry): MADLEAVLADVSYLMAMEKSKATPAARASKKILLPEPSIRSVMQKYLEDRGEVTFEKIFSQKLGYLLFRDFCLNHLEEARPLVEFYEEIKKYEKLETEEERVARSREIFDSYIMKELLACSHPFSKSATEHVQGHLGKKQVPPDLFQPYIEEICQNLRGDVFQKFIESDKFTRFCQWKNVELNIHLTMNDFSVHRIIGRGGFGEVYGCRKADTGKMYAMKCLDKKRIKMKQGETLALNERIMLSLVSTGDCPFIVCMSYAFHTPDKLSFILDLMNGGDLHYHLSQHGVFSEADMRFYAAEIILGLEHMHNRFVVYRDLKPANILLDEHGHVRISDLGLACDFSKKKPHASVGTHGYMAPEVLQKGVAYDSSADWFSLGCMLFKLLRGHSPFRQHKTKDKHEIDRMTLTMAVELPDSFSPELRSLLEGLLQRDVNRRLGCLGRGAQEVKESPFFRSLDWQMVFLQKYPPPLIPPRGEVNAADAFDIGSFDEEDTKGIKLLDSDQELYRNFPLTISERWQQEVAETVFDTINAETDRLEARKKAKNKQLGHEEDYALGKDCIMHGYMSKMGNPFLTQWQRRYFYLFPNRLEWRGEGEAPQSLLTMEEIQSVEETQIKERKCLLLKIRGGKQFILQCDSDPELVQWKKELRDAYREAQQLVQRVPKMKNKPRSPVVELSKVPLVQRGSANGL
Chain of Beta-2 adrenergic receptor (Bos taurus) (Q28044 whole entry, looked up): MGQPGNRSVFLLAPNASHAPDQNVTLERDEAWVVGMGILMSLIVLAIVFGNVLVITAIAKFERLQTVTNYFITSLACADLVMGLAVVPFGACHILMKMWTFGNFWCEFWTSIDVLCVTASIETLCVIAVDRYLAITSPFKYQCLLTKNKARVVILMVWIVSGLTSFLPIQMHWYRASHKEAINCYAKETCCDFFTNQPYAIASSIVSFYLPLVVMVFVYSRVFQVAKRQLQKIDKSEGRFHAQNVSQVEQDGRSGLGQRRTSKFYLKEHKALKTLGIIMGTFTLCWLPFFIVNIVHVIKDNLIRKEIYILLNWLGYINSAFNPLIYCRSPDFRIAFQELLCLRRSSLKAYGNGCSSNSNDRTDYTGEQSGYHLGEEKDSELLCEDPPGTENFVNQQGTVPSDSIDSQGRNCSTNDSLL
Chain of Eukaryotic elongation factor 2 kinase (Homo sapiens) (O00418 whole entry): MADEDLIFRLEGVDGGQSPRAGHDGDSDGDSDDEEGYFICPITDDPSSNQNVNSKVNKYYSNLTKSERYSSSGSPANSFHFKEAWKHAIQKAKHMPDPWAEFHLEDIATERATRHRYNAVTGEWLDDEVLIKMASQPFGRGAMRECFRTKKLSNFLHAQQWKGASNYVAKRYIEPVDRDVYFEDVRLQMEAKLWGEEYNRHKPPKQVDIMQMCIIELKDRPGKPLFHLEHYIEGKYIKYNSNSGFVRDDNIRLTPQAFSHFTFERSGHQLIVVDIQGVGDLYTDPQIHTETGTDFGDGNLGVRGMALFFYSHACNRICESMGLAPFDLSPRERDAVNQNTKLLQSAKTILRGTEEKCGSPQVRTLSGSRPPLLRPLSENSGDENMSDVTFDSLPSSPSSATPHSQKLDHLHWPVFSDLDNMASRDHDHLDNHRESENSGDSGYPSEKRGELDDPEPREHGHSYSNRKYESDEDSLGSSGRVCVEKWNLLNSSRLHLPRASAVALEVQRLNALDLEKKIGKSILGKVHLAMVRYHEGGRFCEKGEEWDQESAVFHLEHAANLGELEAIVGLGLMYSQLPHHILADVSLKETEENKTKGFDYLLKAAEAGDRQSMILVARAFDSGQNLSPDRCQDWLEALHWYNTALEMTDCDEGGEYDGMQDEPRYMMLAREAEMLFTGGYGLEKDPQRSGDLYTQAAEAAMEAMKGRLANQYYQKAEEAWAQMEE
Chain of Serine/threonine-protein kinase Nek6 (Homo sapiens) (Q9HC98 whole entry): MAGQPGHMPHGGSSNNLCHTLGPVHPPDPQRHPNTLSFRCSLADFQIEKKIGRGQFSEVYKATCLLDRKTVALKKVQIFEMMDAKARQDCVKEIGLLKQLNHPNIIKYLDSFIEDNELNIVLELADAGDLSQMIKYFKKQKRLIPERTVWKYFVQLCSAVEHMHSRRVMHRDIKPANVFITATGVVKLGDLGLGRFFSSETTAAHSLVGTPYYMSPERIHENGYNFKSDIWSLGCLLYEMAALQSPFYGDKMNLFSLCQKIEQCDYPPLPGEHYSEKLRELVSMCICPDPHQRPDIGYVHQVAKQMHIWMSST

For Cn1c(CNc2cccc(C(=O)NCc3ccccc3C(F)(F)F)c2)nnc1-c1ccncc1, the desensitization [1] was 15%, the inhibition [2] was “Active” and the inhibition [3] was “inactive”. For the same molecule, the inhibition [4] was “inactive”, the inhibition [5] was “Active” and the inhibition [6] was “Active”. It also gave an Activity [7] of 7%, an Activity [8] of 31% and an Activity [9] of 48%. For the same molecule, the Activity [10] was 65%, the Activity [11] was 79% and the Activity (Homo sapiens) was 82%. For the same molecule, the Activity [12] was 85%, the Activity [13] was 86% and the Activity [14] was 86%. For the same molecule, the Activity [15] was 89%, the Activity [16] was 91% and the Activity [17] was 95%. For the same molecule, the Activity [18] was 96%, the Activity [19] was 103% and the Activity [20] was 103%. It also gave an Activity [21] of 106%, an Activity [22] of 113% and an inhibition [23] of 93%. The inhibition [24] was 69%, the IC50 [25] was 290 nM and the inhibition [26] was “Dose-Dependent Effect”. For the same molecule, the inhibition [27] was > 90% and the inhibition [28] was 44%.
